Source: PubChem BioAssay (several laboratories)
Phagocyt inh: blocks phagocytosis by macrophages; J774A.1 macrophage IgG-bead phagocytosis, imaging; inhibition, % at 5 µM; 110,000 tested, 0.07% active; AID 1029;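 active = inhibition above the mean of the plate negative controls plus 5 SD, cut at about 13% in these data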;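 note: phagocytic index as fraction of beads internalized from green versus red external bead signal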
RAM network inh: inhibitors of the yeast RAM network; S. cerevisiae dse1pr::URA3 reporter, 5-FOA growth OD615, 2 d; analog-sensitive cbk1-as2 kinase mutant strain; inhibition, % at 50 µM; 190,000 tested, 1.8% active; AID 868;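 active = inhibition above a set limit, 3 SD over mean compound inhibition, cut at about 8.4% in these data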;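 note: inhibition rescues growth on 5-FOA so higher OD means more RAM inhibition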
Measles CPE: protection of cells from measles virus. 140,000 tested, 1.5% active. protection (pct of control), % at 4 µM. Measles virus-infected cells, CPE protection, absorbance. AID 841; in the data active = protection mostly above about 24%, no sharp cut-off; inactive = mostly below about 26%
Yeast life ext: extends the lifespan of yeast | inhibition of the nicotinamide effect, % at 10 µM | 130,000 tested, 0.68% active | S. cerevisiae growth with nicotinamide, OD615; deaD strain in restrictive glucose medium;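 active = inhibition above a set limit, placed 3 SD over the median of all compounds, cut at about 26% in these data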
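Test system: DeaD-strain S. cerevisiae / Buffer or medium: restrictive glucose medium / Also added: nicotinamide 1.5 mM / Doses: one concentration, 10 µM, DMSO 0.25% / Schedule: 48 h at 30 °C / Signal: OD615 measurement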
Yeast growth inh: chemicals that inhibit yeast BB579 growth in restrictive medium (lifespan-shortening candidates); S. cerevisiae BB579 growth, OD615, 48 h; 140,000 tested, 0.51% active; AID 804; inhibition, % at 10 µM;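 active = inhibition above a set limit, 3 SD over the mean compound inhibition, cut at about 44% in these data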
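Test system: Saccharomyces cerevisiae DeaD strain BB579, replicative lifespan model yeast | Buffer or medium: Restrictive CSMM-D medium | Doses: One dose, 10 µM compound with 0.25% DMSO | Incubation: 48 h exposure, 30 °C | Detection: Culture absorbance at 615 nm | Control set: Amphotericin B at 10 µg/mL as positive control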
Large screens that a line does not name were inactive; [ ] = another dose, or the depositor's remark. Compounds with a hit are over-represented: about 3.6% of the library has one in this group of screens.

Cc1ccc2oc(-c3ccc(C)c(NC(=S)NC(=O)c4cccs4)c3)nc2c1	Measles CPE 59 (no result: Phagocyt inh)
COc1ccc(N(CC(=O)NC2CCCC2)C(=O)Cn2nnc(-c3ccc(C)cc3)n2)cc1OC	none
CC(=O)/C(C#N)=C1\NC(=O)C(Cc2ccc(C)c(C)c2)S1 (stereo not given)	Measles CPE 69
CCOC(=O)Cn1c(=NC(=O)CN2C(=O)CCC2=O)sc2cc(S(N)(=O)=O)ccc21	none
C[C@H](NC(=O)c1nc[nH]c1C(=O)N[C@@H](Cc1ccccc1)C(=O)OCc1ccccc1)c1ccccc1	RAM network inh 8.6 (no result: Phagocyt inh, Measles CPE, Yeast life ext, Yeast growth inh)
Cc1ccc(NC(=O)C2Cc3ccccc3CN2C(=O)c2ccccc2)cc1Cl (stereo not given)	none
O=C(C1CC1)N1CCN=C1SCc1ccccc1	Measles CPE 41
CCOP(=O)(OCC)C(Nc1ccc(C)cc1)c1ccco1 (stereo not given)	none (no result: Phagocyt inh, Measles CPE, Yeast life ext, Yeast growth inh)
COc1ccc(CNc2oc(COc3ccccc3)nc2C#N)cc1	none (no result: Phagocyt inh)
Cc1ccc(C(=O)OCC(=O)c2c[nH]c3ccccc23)cc1NC(=O)c1ccco1	none (no result: Phagocyt inh, Measles CPE, Yeast life ext, Yeast growth inh)
CC(NC(=O)COC(=O)CC(c1ccccc1)c1ccccc1)c1ccccc1 (stereo not given)	none
N/C(=N\OC(=O)c1cccc2ccccc12)c1ccc(Br)cc1	none
Cc1sc2nc(SCC(N)=O)n(-c3ccccc3)c(=O)c2c1C	none (no result: Phagocyt inh, Measles CPE, Yeast life ext, Yeast growth inh)
COc1ccc(Cl)cc1NC(=S)NCCSc1ccc(C)cc1	RAM network inh 9.4
COc1ccc(NS(=O)(=O)c2ccc(O)c(C(=O)OCC(=O)Nc3ccc4c(c3)OCCO4)c2)cc1	none
CC(=O)n1nc2nc(C)cc(C)c2c1N	none
O=Cc1c(Sc2ccccn2)nc2ccccn2c1=O	none (no result: Phagocyt inh, Yeast life ext)
CC(=O)Nc1cccc(/C(C)=N\NC(=O)c2ccc(Cn3nc([N+](=O)[O-])c(Cl)c3C)o2)c1	none
O=C(/C(=C/c1ccc(Cl)cc1)c1nc2ccccc2[nH]1)c1cccs1	Yeast life ext 31
Cc1[nH]c2ccccc2c1/C=C/c1nc2ccccc2c(=O)n1-c1cccc([N+](=O)[O-])c1	none
CCCCOc1cccc(C2(C(=O)O)CCCC2)c1	Yeast life ext 28
CC(C)(C)c1ccc(-c2nc(-c3ccncc3)no2)cc1	Yeast growth inh 68 (no result: Phagocyt inh, Yeast life ext)
COc1ccc(/C=N/N=C2\SC(CC(=O)O)C(=O)N2c2ccccc2)cc1 (stereo not given)	none (no result: Phagocyt inh)
Cc1cc(C(=O)CSc2nc3ccccc3[nH]2)c(C)n1CC1CCCO1 (stereo not given)	Measles CPE 39 (no result: Phagocyt inh)
CCOC(=O)CN1C(=N)N(c2nc(NC(C)C)nc(NC(C)C)n2)CC1=O	none (no result: Phagocyt inh, Yeast life ext)
O=C(CN(C(=O)CSc1nc2ccccc2o1)c1cccc(F)c1)NC1CCCCC1	none (no result: Phagocyt inh)
Cc1ccc(NS(=O)(=O)c2ccc3c(c2)oc(=O)n3C)cc1F	Measles CPE 45
CCOC(=O)/C(=C\c1cccnc1)C(=O)c1cc(C(C)=O)c(Nc2ccccc2)s1	Yeast life ext 33
COCCOC(=O)/C(=C/c1ccc(OC(=O)c2ccccc2)cc1)C(C)=O	Yeast life ext 39
O=C(O)c1ccccc1SCC(=O)N1CCOCC1	none (no result: Phagocyt inh, Measles CPE, Yeast life ext, Yeast growth inh)
N=C1S/C(=C\c2ccc(-c3cccc(Cl)c3)o2)C(=O)N1c1nccs1	none
Cc1ccc(C(=O)N/C(=C\c2sccc2C)C(=O)NCc2ccncc2)cc1	none
Fc1cccc(Cc2noc(CN3CCCCC3CCc3ccccn3)n2)c1 (stereo not given)	none (no result: Phagocyt inh, Measles CPE, Yeast life ext, Yeast growth inh)
COc1ccc(OCC(=O)Nc2ccc(N3CCN(C(=O)c4ccccc4C)CC3)cc2)cc1	none (no result: Phagocyt inh, Measles CPE, Yeast life ext, Yeast growth inh)
COc1ccc(N(CC(=O)N2CCN(c3ccccc3)CC2)S(=O)(=O)c2c(C)noc2C)cc1	Measles CPE 41
CC(CC(=O)Nc1ccc(C(N)=O)cc1)c1ccccc1 (stereo not given)	Measles CPE 29
CCOc1ccc(C(=O)NC(=S)Nc2cccc(NC(=O)c3ccco3)c2)cc1[N+](=O)[O-]	RAM network inh 8.8
Cn1c(N)c(C(=O)COC(=O)c2cc(C3CC3)nc3ccccc23)c(=O)n(Cc2ccccc2)c1=O	none (no result: Phagocyt inh)
CCc1sc(N(C(=O)Cc2ccccc2)c2ccccc2)nc1-c1ccccc1	RAM network inh 11 (no result: Phagocyt inh)
Cc1[nH]n(-c2nc(-c3ccc(Cl)cc3)cs2)c(=O)c1N=Nc1ccc(O)cc1	RAM network inh 9.8 (no result: Phagocyt inh, Measles CPE, Yeast life ext, Yeast growth inh)
COCCn1c(SCc2ccc(C(=O)OC)o2)nc2cc(Cl)ccc2c1=O	RAM network inh 9.4
COCCCNC(CC(=O)Nc1ccc(OC)cc1OC)C(=O)O (stereo not given)	Yeast life ext 101
CCOc1ccc(NC(=O)CC(c2ccccc2)c2ccc(F)cc2)cc1 (stereo not given)	none
O=[N+]([O-])c1cc(S(=O)(=O)N2CCCC2)ccc1NCCc1ccccc1	RAM network inh 9.7
COc1ccc(-c2oc(/N=C/N3CCOCC3)c(C#N)c2-c2ccc(OC)cc2)cc1	RAM network inh 9.1
COc1ccc(CNC(=O)COC(=O)c2n[nH]c3ccccc23)cc1	RAM network inh 10
CN1CCCC1CCNC1C2CC3CC(C2)CC1C3 (stereo not given)	none (no result: Phagocyt inh)
Cc1cc(C)nc(SCC(=O)N/N=C/c2cccc([N+](=O)[O-])c2)n1	Measles CPE 49
CC(=O)c1cccc(S(=O)(=O)N2CCCC(c3nc(-c4ccc(C)o4)no3)C2)c1 (stereo not given)	RAM network inh 9.3
O=C(Nc1ccc2c(c1)OCO2)c1ccncc1	Measles CPE 26
O=C1CC(N2CCCCC2)C(=O)N1c1ccccc1 (stereo not given)	none (no result: Phagocyt inh, Yeast life ext)
CC1(C)Cc2nc(N3CCOCC3)c(C#N)cc2CO1	Measles CPE 18
COc1ccccc1Nc1ncnc2nc[nH]c12	none
O=C(CNC(=S)N(Cc1ccccc1F)C1CCCCC1)NCCCN1CCOCC1	none (no result: Phagocyt inh, Measles CPE, Yeast life ext, Yeast growth inh)
CCN1C(=O)/C(=C\N2CCCCCC2)SC1=S	none
CCc1sc(NC(=O)COC)nc1-c1ccccc1	Measles CPE 28
CCN(C(=O)COC(=O)c1ccc(Cl)c(N)c1)C1CCS(=O)(=O)C1 (stereo not given)	none (no result: Phagocyt inh, Measles CPE, Yeast life ext, Yeast growth inh)
O=C(Nc1ccc(N2CCCC2)c(Cl)c1)c1cccnc1	none (no result: Phagocyt inh, Yeast life ext)
O=C(c1ccccc1)N1CC(COc2ccccc2)OC(c2ccco2)O1 (stereo not given)	Yeast life ext 27 (no result: Phagocyt inh)
CCCCNC(=O)CCn1nc(-c2ccccc2)ccc1=O	Measles CPE 49
O=C(COc1ccc(Br)cc1)N/N=C1\SCC(=O)N1c1ccc(F)cc1	none
CC(NS(=O)(=O)c1ccc(OCC(=O)Nc2cccc([N+](=O)[O-])c2)cc1)c1ccccc1 (stereo not given)	none
COc1ccc2oc(=O)c(C(C)=O)cc2c1	Measles CPE 42
CN1CCN(CC(=O)N2CCn3c4c(c5cc(C6CCCCC6)ccc53)CCCC42)CC1 (stereo not given)	Yeast growth inh 100
COc1ccc(-c2cc(C(=O)OC(C)C(=O)Nc3c(C)n(C)n(-c4ccccc4)c3=O)c3ccccc3n2)cc1 (stereo not given)	none
COc1ccccc1NC(C#N)c1ccccc1OCc1ccccc1 (stereo not given)	Yeast life ext 30
Fc1cccc2sc(Nc3nnc(-c4ccccc4)o3)nc12	Yeast life ext 60 (no result: Phagocyt inh)
COc1cc(-c2nc3ccc4ccccc4c3c3c2CCC3)ccc1O	Yeast growth inh 85
O=S(=O)(/C=C/c1ccccc1)Nc1ccc(F)cc1	none (no result: Phagocyt inh, Measles CPE, Yeast life ext, Yeast growth inh)
O=C1c2ccc(Oc3cccc([N+](=O)[O-])c3)cc2C(=O)N1c1ccccn1	none (no result: Phagocyt inh, Measles CPE, Yeast life ext, Yeast growth inh)
